Bioassay records (PubChem)
The list is not random: actives were taken first. Their share in the collection is about 2.9%.
PfM18AAP inh – PfM18AAP inhibitors, malaria aminopeptidase, primary screen, biochemical, QFRET, recombinant enzyme | M18 aspartyl aminopeptidase (Plasmodium falciparum 3D7) | H-Glu-NHMec fluorogenic cleavage | inhibition, % at 7.35 µM | hit rate 1.2% among 290,000 | AID 1822, 2009;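 active = inhibition above the campaign mean inhibition over all tested compounds plus 3 SD, cut at about 28% in these data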
PfGluPho inh – PfG6PD enzyme inhibitors, primary screen, biochemical, fluorescence intensity, uHTS | glucose-6-phosphate dehydrogenase-6-phosphogluconolactonase (Plasmodium falciparum 3D7) | PfGluPho enzyme, NADPH resazurin-diaphorase fluorescence | inhibition, % at 20 µM | hit rate 0.78% among 350,000 | AID 504690, 2011;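 active = inhibition reaching at least a set limit at 20 µM in the primary screen, cut at about 59% in these data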
EBNA-1 inhibitor – EBNA-1 DNA-binding inhibitors, primary screen, biochemical, fluorescence polarization | inhibition, % at 14.8 µM | hit rate 0.34% among 300,000 | AID 1950, 2009; in the data active = inhibition above about 28%
ZTA DNA inh – ZTA (EBV) inhibition in EBNA-1 counter-screen; AID 2234; hit rate 0.15% among 320,000; P03206; ZTA-DNA binding, fluorescence polarization; inhibition, % at 11 µM; in the data active = inhibition above about 33%
Target sequence (P03206 whole entry, looked up): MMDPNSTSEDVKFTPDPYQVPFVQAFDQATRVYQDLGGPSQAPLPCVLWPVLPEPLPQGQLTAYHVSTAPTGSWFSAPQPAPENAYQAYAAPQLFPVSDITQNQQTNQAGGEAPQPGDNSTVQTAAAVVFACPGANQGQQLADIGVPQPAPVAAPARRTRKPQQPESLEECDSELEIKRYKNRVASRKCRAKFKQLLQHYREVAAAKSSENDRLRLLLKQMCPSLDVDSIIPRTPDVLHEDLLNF
UBC13 inh – UBC13 polyubiquitin chain formation inhibitors, primary screen, biochemical, TR-FRET, uHTS | Ubiquitin-conjugating enzyme E2 N (Homo sapiens), P61088 | hit rate 0.47% among 330,000 | inhibition, % at 20 µM | AID 485273, 2010; in the data active = inhibition above about 45%, passing the limit was not always enough; inconclusive = no clear call, values can overlap the other calls
Target sequence (P61088 whole entry, looked up): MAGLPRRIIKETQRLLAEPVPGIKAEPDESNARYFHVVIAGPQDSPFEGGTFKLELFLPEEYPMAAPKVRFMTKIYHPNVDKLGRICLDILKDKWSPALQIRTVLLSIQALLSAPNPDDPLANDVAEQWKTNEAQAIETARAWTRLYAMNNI
Apaf1 inhib – inhibitors of human Apaf-1 apoptosome, primary screen, biochemical, DEVD-Rh110 fluorescence, uHTS. Apoptotic protease-activating factor 1 (Homo sapiens), O14727. reconstituted apoptosome caspase-3 activity. inhibition, % at 20 µM. hit rate 0.71% among 330,000. AID 489030, 2010; active = inhibition of at least 40% at 20 µM
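Material: cell-free apoptosome with Apaf-1, procaspase-3 and caspase-9; Buffer or medium: Hepes pH 7.5 with detergent and BSA; Reagent: cytochrome c trigger plus (Z-DEVD)2-Rh110 caspase-3 substrate; Times: compound with Apaf-1, dATP, procaspase-3 30 min, then 50 min reaction, room temperature; Technique: Rh110 fluorescence intensity.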
A number is an active result; i = inactive; ? = inconclusive; nt = not tested or not shown; ! = not confirmed by another sample.

SMILES	PfM18AAP inh	PfGluPho inh	EBNA-1 inhibitor	ZTA DNA inh	UBC13 inh	Apaf1 inhib
CC1=C(N2CC2)C(=O)C(CO)=C(N2CC2)C1=O	nt	i	nt	nt	nt	nt
CC(C)[C@H]1C(=O)N2CCC[C@H]2[C@]2(O)O[C@](NC(=O)[C@@H]3C=C4c5cccc6[nH]cc(c56)C[C@H]4N(C)C3)(C(C)C)C(=O)N12	i	i	i	i	i	95
NC(=S)c1cn(C2OC(CO)C(O)C2O)c2ncnc(N)c12 (configuration not stated)	40	i	i	i	nt	nt
CN=C1CN(O)C(c2ccccc2)=c2cc(Cl)ccc2=N1	nt	i	i	i	i	i
C=CCn1c(O)c(C(CC)=Nc2ccc(N(CC)CC)cc2)c(=O)[nH]c1=O	29	i	i	i	i	i
O=CNc1ccc(OP(=O)(Oc2ccccc2)Oc2ccccc2)cc1	i	i	i	i	i	i
COC(=O)C1=C(c2ccc(OCc3ccccc3)cc2)C[C@@H]2CC[C@H]1N2C	nt	i	nt	nt	nt	nt
CCn1nc(-c2cccs2)nc2c(=O)n(C)c(=O)nc1-2	nt	107	nt	nt	nt	nt
COc1cc(/C=C/[N+](=O)[O-])ccc1O	29	i	i	i	i	i
CCOP(=O)(Cc1cc(C(=O)CC)c(C)o1)OCC	i	i	i	i	i	i
COc1cc2c(cc1OC)-c1c3c(cc4c1[C@@H](C2)N(C)CC4)OCO3	i	i	i	i	i	98
O=C1/C(=C/c2ccc3c(c2)OCO3)N2CCC1CC2	i	i	i	i	i	i
O=C1NC(=O)N(Cc2ccc(F)cc2)C(=O)/C1=C\c1ccc([N+](=O)[O-])s1	i	71	i	i	i	i
Oc1cc2c(cc1O)[C@H]1c3ccccc3CN[C@@H]1CC2	90	nt	i	i	nt	nt
Clc1ccc(C[n+]2c(-c3ccccc3)cc(-c3ccccc3)cc2-c2ccccc2)cc1	nt	i	i	i	47	52
O=C1C=Cc2ccccc2C1=O	i	nt	i	i	i	62
O=C(O)c1cccc2c1NC(C(=O)O)C1CC(Sc3ccccc3[N+](=O)[O-])C(Cl)C21 (configuration not stated)	i	i	35	110	nt	nt
COc1cccc(N2C(=O)NC(=O)/C(=C/c3ccc4c(c3)Cc3ccccc3-4)C2=O)c1	i	i	i	i	i	i
CC(=O)c1cccc(NC2=NCC(C)S2)c1 (configuration not stated)	i	i	i	i	i	i
COc1c2c(cc3c1OCO3)CCN(C)C2	nt	i	i	i	i	i
CN(C)[C@@H]1C(=O)C(C(N)=O)=C(O)[C@@]2(O)C(=O)C3=C(O)c4c(O)cccc4[C@@](C)(O)[C@H]3[C@H](O)[C@@H]12	i	i	30!	i	i	i
Cc1cccc(C)c1NC(=O)CN(C)CC(=O)Nc1ccc(C#N)c(Cl)c1	i	i	i	i	i	i
O=C1NC(=O)C(=Cc2ccc(Oc3ccc([N+](=O)[O-])cc3)cc2)C(=O)N1	i	i	i	i	i	43
CCN1/C(=C\C=C\C2=[N+](CC)c3ccccc3C2(C)C)C(C)(C)c2ccccc21	i	i	i	i	i	56
O=C(O)Cn1cc(/C=C2\C(=O)NC(=O)N(c3ccc(F)cc3)C2=O)c2ccccc21	i	nt	nt	nt	i	i
SMILES	PfM18AAP inh	PfGluPho inh	EBNA-1 inhibitor	ZTA DNA inh	UBC13 inh	Apaf1 inhib
C=CCCC1(C(C)C)C(=O)NC(=S)NC1=O	nt	i	nt	nt	nt	nt
COC(=O)C1=C(c2ccc(C(C)=O)cc2)C[C@@H]2CC[C@H]1N2C(=O)NCc1ccco1	nt	i	nt	i	i	i
CCCCCCn1c(N)c(C(=O)NCCN2CCOCC2)c2nc3ccccc3nc21	i	i	i	i	i	52
C=CCn1c(O)c(C(C)=Nc2ccc(N(C)C)cc2)c(=O)[nH]c1=O	30	i	58	150	i	i
COc1ccc(CN2C(=O)NC(=O)/C(=C/c3ccc([N+](=O)[O-])s3)C2=O)cc1	i	67	i	i	i	i
COC(=O)C1=C(c2cccc(Cl)c2)C[C@@H]2CC[C@H]1N2C(=O)NCC1CC1	nt	i	nt	i	i	i
COc1ccc(N2C(=O)NC(=O)/C(=C\c3ccc([N+](=O)[O-])s3)C2=O)cc1	i	63	i	i	i	i
CN[C@@H]1C[C@@H](c2ccc(Cl)c(Cl)c2)c2ccccc21	i	nt	i	i	46	i
CCC1([N+](=O)[O-])COP(=O)(NCc2cccnc2)OC1 (configuration not stated)	nt	i	nt	nt	nt	nt
COC1=C(C)C(=O)C2=C(C1=O)C(CO)N1C(C#N)C3CC4C(C1C2N1CCOC41)N3C (configuration not stated)	nt	84	nt	nt	nt	nt
C=CCn1c(O)c(C(CC)=Nc2ccc(NC(C)=O)cc2)c(=O)[nH]c1=O	i	i	i	i	i	i
COc1ccc(CCNC(=O)c2c(N)n(CCN3CCOCC3)c3nc4ccccc4nc23)cc1OC	i	i	i	i	i	i
O=[N+]([O-])/C=C/c1c(Cl)cccc1Cl	nt	101	nt	nt	nt	nt
CN(C)c1ccc(/C=C/C=C/c2sc3ccccc3[n+]2C)cc1	i	i	32	45	i	i
C=CCn1c(O)c(C(C)=Nc2ccc(N(CC)CC)cc2)c(=O)[nH]c1=O	29	i	i	i	i	i
O=C1NC(=O)C(Cc2ccccc2)(Cc2ccccc2)C(=O)N1Cc1ccccc1	nt	i	nt	nt	nt	nt
COc1ccccc1N1C(=O)NC(=O)/C(=C/c2ccc([N+](=O)[O-])s2)C1=O	i	72	i	i	i	i
NC(Cc1cc(O)c(O)cc1O)C(=O)O (configuration not stated)	nt	nt	90	49	?	84
CN1C(=O)/C(=C/c2cccn2-c2ccc3ccccc3c2)C(=O)NC1=S	i	i	i	i	i	i
CC(C)OP(=O)(O)NC(=O)c1ccccc1	i	i	i	i	i	i
O=C(NC1CCCCC1)Oc1cc2oc(=O)sc2cc1Cl	31	i	i	i	i	i
COCC(C)OC(=O)c1c(N)n(Cc2ccco2)c2nc3ccccc3nc12 (configuration not stated)	i	i	i	i	i	61
CCN(CC)c1ccc(/C=C/[N+](=O)[O-])cc1	i	i	i	i	i	i
O=C(O)c1cc[c]([Hg][Cl])cc1	nt	122	i	i	i	i
Nc1c(C(=O)NCc2ccco2)c2nc3ccccc3nc2n1Cc1ccccc1	i	i	i	i	i	i
SMILES	PfM18AAP inh	PfGluPho inh	EBNA-1 inhibitor	ZTA DNA inh	UBC13 inh	Apaf1 inhib
O=c1[nH]c(=O)n(-c2ccccc2)c(O)c1/C=C1/C(c2ccccc2)=Nc2ccccc21	i	i	i	i	i	i
Cc1noc(C)c1CC(=O)N1CCCC(N2CCN(c3ccccc3F)CC2)C1 (configuration not stated)	i	i	i	i	i	i
Nc1ncnc2c1ccn2[C@@H]1O[C@H](CO)[C@@H](O)[C@H]1O	nt	i	i	i	i	i
CCCCCn1c(N)c(C(=O)NCCN2CCOCC2)c2nc3ccccc3nc21	i	i	i	i	i	i
CC[n+]1c(/C=C/C=C/c2ccc(N(C)C)cc2)sc2ccccc21	i	i	105	164	i	i
Cc1cc(=O)[nH]c(CCl)n1	i	i	i	i	i	i
CCOCCCn1c(N)c(C(=O)Nc2sc3c(c2C(=O)OC)CCCC3)c2nc3ccccc3nc21	i	i	i	i	i	i
